Source: ChEMBL document CHEMBL2331506, “Design, synthesis, antiviral and cytostatic evaluation of novel isoxazolidine nucleotide analogues with a carbamoyl linker” (Bioorg Med Chem, 2013)
Activity calls are given as the source filed them. The rule behind the calls is not given here.

Assays:
MDCK = test: Cytotoxicity against dog MDCK cells assessed as alteration of cell morphology up to 100 uM by microscopic analysis; assay type: cell-based, Canis lupus familiaris
Method in brief: (§1)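 Uninfected host-cell cultures were exposed to compound and examined by microscopy. Cytotoxicity was expressed as the minimum cytotoxic concentration (MCC) causing a microscopically detectable alteration of normal cell morphology.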

[1] = Cytotoxicity against cat CRFK cells assessed as alteration of cell morphology up to 100 uM by microscopic analysis; assay type: cell-based, Felis catus; method in brief: as §1
Vero = test: Cytotoxicity against african green monkey Vero cells assessed as alteration of cell morphology up to 100 uM by microscopic analysis; assay type: cell-based; conditions: chlorocebus sabaeus; method in brief: as §1
HeLa = test: Cytotoxicity against human HeLa cells assessed as alteration of cell morphology up to 100 uM by microscopic analysis; assay type: cell-based; method in brief: as §1
HEL = test: Cytotoxicity against human HEL cells assessed as alteration of cell morphology up to 100 uM by microscopic analysis; assay type: cell-based; method in brief: as §1
[2] = system: Human immunodeficiency virus 2; test: Antiviral activity against Human immunodeficiency virus 2 ROD infected in human CEM cells assessed as reduction of virus-induced giant cell formation at 250 uM after 4 to 5 days; assay type: functional, organism-based; conditions: CCRF-CEM
Method in brief: (§2)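 CEM cells at 3 × 10^5 cells/mL were infected with HIV at 100 CCID50 per mL in the presence of compound dilutions. They were held 4–5 days at 37 °C in humidified CO2. Syncytium (giant cell) formation was scored microscopically, and EC50 was taken as the concentration inhibiting giant cell formation by 50%.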

[3] = system: Human immunodeficiency virus 1; test: Antiviral activity against Human immunodeficiency virus 1 3B infected in human CEM cells assessed as reduction of virus-induced giant cell formation at 250 uM after 4 to 5 days; assay type: functional, organism-based; conditions: CCRF-CEM; method in brief: as §2
Feline coronavirus = test: Antiviral activity against Feline coronavirus infected in cat CRFK cells assessed as reduction of virus-induced cytopathogenicity at 250 uM; assay type: functional, organism-based
Felid alphaherpesvirus 1 = test: Antiviral activity against Feline herpes virus infected in cat CRFK cells assessed as reduction of virus-induced cytopathogenicity at 250 uM; assay type: functional, organism-based
Influenza B virus = test: Antiviral activity against Influenza B virus infected in dog MDCK cells assessed as reduction of virus-induced cytopathogenicity at 250 uM; assay type: functional, organism-based
Method in brief: (§3)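 Confluent cell monolayers were infected with 100 CCID50 of virus while exposed to varying compound concentrations. Cytopathicity was scored once it was complete in untreated infected controls. EC50 was taken as the concentration that reduced virus-induced cytopathogenicity by 50%.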

Influenza A virus [4] = test: Antiviral activity against Influenza A virus H3N2 infected in dog MDCK cells assessed as reduction of virus-induced cytopathogenicity at 250 uM; assay type: functional, organism-based; method in brief: as §3
Influenza A virus [5] = test: Antiviral activity against Influenza A virus H1N1 infected in dog MDCK cells assessed as reduction of virus-induced cytopathogenicity at 250 uM; assay type: functional, organism-based; method in brief: as §3
Punta Toro virus = test: Antiviral activity against Punta Toro virus infected in african green monkey Vero cells assessed as reduction of virus-induced cytopathogenicity at 250 uM; assay type: functional, organism-based
Method in brief: (§4)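 Confluent monolayers (HEL fibroblasts, Vero, or HeLa cells as listed) were infected with 100 CCID50 of virus in the presence of varying compound concentrations. Virus-induced cytopathicity or plaque formation was scored once cytopathicity was complete in untreated infected controls. EC50 was taken as the concentration reducing cytopathogenicity or plaque formation by 50%.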

Sindbis virus = test: Antiviral activity against Sindbis virus infected in african green monkey Vero cells assessed as reduction of virus-induced cytopathogenicity at 250 uM; assay type: functional, organism-based; method in brief: as §4
Coxsackievirus B4 = test: Antiviral activity against Coxsackievirus B4 infected in african green monkey Vero cells assessed as reduction of virus-induced cytopathogenicity at 250 uM; assay type: functional, organism-based; method in brief: as §4
[6] = system: Mammalian orthoreovirus 1; test: Antiviral activity against Reovirus 1 infected in african green monkey Vero cells assessed as reduction of virus-induced cytopathogenicity at 250 uM; assay type: functional, organism-based; method in brief: as §4
Human respirovirus 3 = test: Antiviral activity against Parainfluenza virus 3 infected in african green monkey Vero cells assessed as reduction of virus-induced cytopathogenicity at 250 uM; assay type: functional, organism-based; method in brief: as §4
[7] = system: Respiratory syncytial virus; test: Antiviral activity against Respiratory syncytial virus long infected in human HeLa cells assessed as reduction of virus-induced cytopathogenicity at 250 uM; assay type: functional, organism-based; method in brief: as §4
[8] = system: Vesicular stomatitis virus; test: Antiviral activity against Vesicular stomatitis virus infected in human HeLa cells assessed as reduction of virus-induced cytopathogenicity at 250 uM; assay type: functional, organism-based; method in brief: as §3
Human alphaherpesvirus 1 [9] = test: Antiviral activity against thymidine kinase-deficient, ACV-resistant Herpes simplex virus 1 KOS infected in human HEL cells assessed as reduction of virus-induced cytopathogenicity at 250 uM; assay type: functional, organism-based; method in brief: as §3
[10] = system: Vesicular stomatitis virus; test: Antiviral activity against Vesicular stomatitis virus infected in human HEL cells assessed as reduction of virus-induced cytopathogenicity at 250 uM; assay type: functional, organism-based; method in brief: as §3
Human alphaherpesvirus 2 = test: Antiviral activity against Herpes simplex virus 2 G infected in human HEL cells assessed as reduction of virus-induced cytopathogenicity at 250 uM; assay type: functional, organism-based; conditions: strain G; method in brief: as §4
Human alphaherpesvirus 1 [11] = test: Antiviral activity against Herpes simplex virus 1 KOS infected in human HEL cells assessed as reduction of virus-induced cytopathogenicity at 250 uM; assay type: functional, organism-based; method in brief: as §4

SMILES	Activity (MDCK)	Activity [1]	Activity (Vero)	Activity (HeLa)	Activity (HEL)	inhibition [2]	inhibition [3]	inhibition (Feline coronavirus)	inhibition (Felid alphaherpesvirus 1)	inhibition (Influenza B virus)	inhibition (Influenza A virus [4])	inhibition (Influenza A virus [5])	inhibition (Punta Toro virus)	inhibition (Sindbis virus)	inhibition (Coxsackievirus B4)	inhibition [6]	inhibition (Human respirovirus 3)	inhibition [7]	inhibition [8]	inhibition (Human alphaherpesvirus 1 [9])	also measured
CCOP(=O)(OCC)[C@@H]1C[C@H](C(=O)Nc2cc(OC)c(OC)cc2C(C)=O)ON1C (mixture of isomers)	Non-toxic	Non-toxic	Non-toxic	Non-toxic	Non-toxic	inactive	inactive	inactive	inactive	inactive	inactive	inactive	inactive	inactive	inactive	inactive	inactive	inactive	inactive	inactive	inhibition [10]: inactive; inhibition (Human alphaherpesvirus 2): inactive; inhibition (Human alphaherpesvirus 1 [11]): inactive
CCOP(=O)(OCC)[C@@H]1C[C@H](C(=O)Nc2ccccc2C(C)=O)ON1C (mixture of isomers)	Non-toxic	Non-toxic	Non-toxic	Non-toxic	Non-toxic	inactive	inactive	inactive	inactive	inactive	inactive	inactive	inactive	inactive	inactive	inactive	inactive	inactive	inactive	inactive	inhibition [10]: inactive; inhibition (Human alphaherpesvirus 2): inactive; inhibition (Human alphaherpesvirus 1 [11]): inactive
CCOP(=O)(OCC)[C@@H]1C[C@H](C(=O)Nc2ccccc2Br)ON1C (mixture of isomers)	Non-toxic	Non-toxic	Non-toxic	Non-toxic	Non-toxic	inactive	inactive	inactive	inactive	inactive	inactive	inactive	inactive	inactive	inactive	inactive	inactive	inactive	inactive	inactive	inhibition [10]: inactive; inhibition (Human alphaherpesvirus 2): inactive; inhibition (Human alphaherpesvirus 1 [11]): inactive
CCOP(=O)(OCC)[C@@H]1C[C@H](C(=O)Nc2ccccc2Cl)ON1C (mixture of isomers)	Non-toxic	Non-toxic	Non-toxic	Non-toxic	Non-toxic	inactive	inactive	inactive	inactive	inactive	inactive	inactive	inactive	inactive	inactive	inactive	inactive	inactive	inactive	inactive	inhibition [10]: inactive; inhibition (Human alphaherpesvirus 2): inactive; inhibition (Human alphaherpesvirus 1 [11]): inactive
CCOP(=O)(OCC)[C@H]1C[C@H](C(=O)Nc2cccc(Cl)c2)ON1C (mixture of isomers)	Non-toxic	Non-toxic	Non-toxic	Non-toxic	Non-toxic	inactive	inactive	inactive	inactive	inactive	inactive	inactive	inactive	inactive	inactive	inactive	inactive	inactive	inactive	inactive	inhibition [10]: inactive; inhibition (Human alphaherpesvirus 2): inactive; inhibition (Human alphaherpesvirus 1 [11]): inactive
CCOP(=O)(OCC)[C@H]1C[C@H](C(=O)Nc2ccccc2Br)ON1C (mixture of isomers)	Non-toxic	Non-toxic	Non-toxic	Non-toxic	Non-toxic	inactive	inactive	inactive	inactive	inactive	inactive	inactive	inactive	inactive	inactive	inactive	inactive	inactive	inactive	inactive	inhibition [10]: inactive; inhibition (Human alphaherpesvirus 2): inactive; inhibition (Human alphaherpesvirus 1 [11]): inactive
CCOP(=O)(OCC)[C@@H]1C[C@H](C(=O)Nc2ccc(C#N)cc2)ON1C (mixture of isomers)	Non-toxic	Non-toxic	Non-toxic	Non-toxic	Non-toxic	inactive	inactive	inactive	inactive	inactive	inactive	inactive	inactive	inactive	inactive	inactive	inactive	inactive	inactive	inactive	inhibition [10]: inactive; inhibition (Human alphaherpesvirus 2): inactive; inhibition (Human alphaherpesvirus 1 [11]): inactive
CCOP(=O)(OCC)[C@H]1C[C@H](C(=O)Nc2cc(OC)c(OC)cc2C#N)ON1C (mixture of isomers)	Non-toxic	Non-toxic	Non-toxic	Non-toxic	Non-toxic	inactive	inactive	inactive	inactive	inactive	inactive	inactive	inactive	inactive	inactive	inactive	inactive	inactive	inactive	inactive	inhibition [10]: inactive; inhibition (Human alphaherpesvirus 2): inactive; inhibition (Human alphaherpesvirus 1 [11]): inactive
